Reference: ChEMBL document CHEMBL5329178, “Synthesis and antibacterial activity of 2-benzylidene-3-oxobutanamide derivatives against resistant pathogens” (RSC Med Chem, 2023)
Active and inactive are the calls of the source. No cut-off for these calls is given here.

Key:
Acinetobacter baumannii [1] = test: Antibacterial activity against Acinetobacter baumannii assessed as growth inhibition at 32 ug/mL by whole cell growth inhibition assay relative to control; format: functional; settings: read-out: GI
Procedure, shortened: (§1)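 Primary single-concentration screen at 32 µg/mL, final DMSO ≤1%, duplicate on different plates. Mid-log cultures in cation-adjusted Mueller Hinton broth at 5×10^5 CFU/mL; 37 °C, 18 h, no shaking. OD600 read; % growth inhibition relative to media-only and untreated-bacteria controls on the same plate. Strains: E. coli ATCC 25922, A. baumannii ATCC 19606, S. aureus ATCC 43300 (MRSA).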

Staphylococcus aureus [2] = test: Antibacterial activity against Staphylococcus aureus assessed as growth inhibition at 32 ug/mL by whole cell growth inhibition assay relative to control; format: functional; settings: read-out: GI; procedure, shortened: as §1
Escherichia coli = test: Antibacterial activity against Escherichia coli assessed as growth inhibition at 32 ug/mL by whole cell growth inhibition assay relative to control; format: functional; settings: read-out: GI; procedure, shortened: as §1
[3] = Octanol/Water partition coefficient, logP of the compound; format: physicochemical
[4] = Solubility of the compound in water; format: physicochemical; settings: buffer
Staphylococcus aureus [5] = test: Bacteriostatic activity against Staphylococcus aureus ATCC 700698 assessed as log reduction in colony forming unit measured per ml after 24 hrs by time kill assay; format: functional
Procedure, shortened: (§2)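 Time-kill assay in cation-adjusted MHB. Overnight cultures (S. aureus MRSA ATCC 700698; A. baumannii ATCC 19606) diluted 1:10,000, grown 2 h at 37 °C, 220 rpm to early exponential phase. […] Aliquots taken at intervals, tenfold serially diluted, plated on MHA overnight at 37 °C for CFU counts.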

Staphylococcus aureus [6] = test: Antibacterial activity against methicillin resistant Staphylococcus aureus assessed as growth inhibition at 32 ug/mL by HIT assay relative to control; format: functional; settings: read-out: GI
Procedure, shortened: (§3)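 A. baumannii ATCC 19606 and MRSA ATCC 43300 were grown overnight in cation-adjusted Mueller Hinton broth at 37 °C, subcultured to mid-log, and added at 5×10^5 CFU/mL to an 8-point, 2-fold dilution series (32–0.25 µg/mL; ≤0.5% DMSO). After 18 h static at 37 °C, OD600 was read. Percent inhibition was taken against media-only and untreated-bacteria wells, in duplicate. MIC was the lowest concentration giving ≥80% inhibition.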

[7] = Cytotoxicity against human HEK293 cells assessed as cell viability at 64 ug/ml relative to control; format: toxicity, cell-based; settings: at 64 µg/mL, read-out: Activity
[8] = Hemolytic activity in RBC (unknown origin) assessed as cell viability at 64 ug/ml relative to control; format: toxicity, cell-based, Erythrocyte; settings: red blood cells (erythrocytes), at 64 µg/mL, read-out: Activity
Staphylococcus aureus [9] = test: Antibacterial activity against methicillin resistant Staphylococcus aureus assessed as growth inhibition; format: functional, organism-based; procedure, shortened: as §3
Acinetobacter baumannii [10] = test: Antibacterial activity against susceptible Acinetobacter baumannii; format: functional
Acinetobacter baumannii [11] = test: Antibacterial activity against Multi drug resistant Acinetobacter baumannii assessed as growth inhibition at 32 ug/mL by HIT assay relative to control; format: functional; settings: read-out: GI; procedure, shortened: as §3
Acinetobacter baumannii [12] = test: Bactericidal activity against Acinetobacter baumannii assessed as log reduction in bacterial count measured after 24 hrs by time kill assay; format: functional; procedure, shortened: as §2
Staphylococcus aureus [13] = test: Antibacterial activity against methicillin resistant Staphylococcus aureus assessed as growth inhibition at 16 ug/mL by HIT assay relative to control; format: functional; settings: read-out: GI; procedure, shortened: as §3
Acinetobacter baumannii [14] = test: Antibacterial activity against Multi drug resistant Acinetobacter baumannii assessed as growth inhibition at 16 ug/mL by HIT assay relative to control; format: functional; settings: read-out: GI; procedure, shortened: as §3
Acinetobacter baumannii [15] = test: Bactericidal activity against multi-drug resistant Acinetobacter baumannii assessed as log reduction in colony forming unit measured after 24 hrs by time kill assay; format: functional
Procedure, shortened: (§4)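 MRSA ATCC 700698 and A. baumannii ATCC 19606 overnight cultures were diluted 1:10,000 in MHB and grown 2 h at 37 °C and 220 rpm to early exponential phase. […] At intervals, aliquots were tenfold serially diluted, plated on MHA and incubated overnight at 37 °C for CFU counts.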

Staphylococcus aureus [16] = test: Antibacterial activity against methicillin resistant Staphylococcus aureus assessed as growth inhibition at 2 ug/mL by HIT assay relative to control; format: functional; settings: read-out: GI; procedure, shortened: as §3
Staphylococcus aureus [17] = test: Bacteriostatic activity against methicillin resistant Staphylococcus aureus assessed as log reduction in colony forming unit measured after 24 hrs by time kill assay; format: functional; procedure, shortened: as §4

Row | SMILES | inhibition of growth at 32 µg/mL (Acinetobacter baumannii [1]) [%] | inhibition of growth at 32 µg/mL (Staphylococcus aureus [2]) [%] | inhibition of growth at 32 µg/mL (Escherichia coli) [%] | logP [3] | solubility [4] | also measured
1 | CC(=O)/C(=C/c1ccc(Cl)cc1)C(N)=O | 65.4 | 87.5 | 67.8 | 1.88 | Soluble | 
2 | CC(=O)/C(=C/c1ccc(C)cc1)C(N)=O |  |  |  | 1.68 | Soluble | 
3 | O=C(/C=C/c1ccccc1)c1ccccc1 [CHALCONE] |  |  |  | 3.29 | Soluble | 
4 | CC(=O)/C(=C/c1ccc(Br)cc1)C(N)=O | 53 | 83.7 | 51.8 | 1.62 | Soluble | Activity (Staphylococcus aureus [5]): 2 log10CFU/ml; inhibition of growth at 32 µg/mL (Staphylococcus aureus [6]): 94.2%; viability at 64 ug/ml [7]: 94.8%; viability at 64 ug/ml [8]: 98.9%
5 | CN[C@H](CC(C)C)C(=O)N[C@H]1C(=O)N[C@@H](CC(N)=O)C(=O)N[C@H]2C(=O)N[C@H]3C(=O)N[C@H](C(=O)N[C@H](C(=O)O)c4cc(O)cc(O)c4-c4cc3ccc4O)[C@H](O)c3ccc(c(Cl)c3)Oc3cc2cc(c3O[C@@H]2O[C@H](CO)[C@@H](O)[C@H](O)[C@H]2O[C@H]2C[C@](C)(N)[C@H](O)[C@H](C)O2)Oc2ccc(cc2Cl)[C@H]1O.Cl [VANCOMYCIN HYDROCHLORIDE] |  |  |  |  |  | growth inhibition (GI) (Staphylococcus aureus [9]): inactive; MIC (Acinetobacter baumannii [10]): 0.25 µg/mL
6 | CC(=O)/C(=C/c1cccc(C#N)c1)C(N)=O |  |  |  | 1.15 | Soluble | 
7 | CC(=O)/C(=C/c1ccccc1Br)C(N)=O | 60 | 93.8 | 51.6 | 1.62 | Soluble | Activity (Staphylococcus aureus [5]): 2 log10CFU/ml; inhibition of growth at 32 µg/mL (Staphylococcus aureus [6]): 80%; viability at 64 ug/ml [7]: 90.2%; viability at 64 ug/ml [8]: 95.3%
8 | CC(=O)/C(=C/c1ccc2c(c1)OCO2)C(N)=O |  |  |  | 1.23 | Soluble | 
9 | CC(=O)/C(=C/c1ccccc1[N+](=O)[O-])C(N)=O |  |  |  | 1.09 | Soluble | 
10 | CC(=O)/C(=C/c1ccc(C#N)cc1)C(N)=O |  |  |  | 1.13 | Soluble | 
11 | CC(=O)/C(=C/c1ccccc1C#N)C(N)=O | 70.8 | 14.4 | 52.1 | 1.09 | Soluble | inhibition of growth at 32 µg/mL (Acinetobacter baumannii [11]): 50.5%; log(activity) (Acinetobacter baumannii [12]): >3; viability at 64 ug/ml [7]: 97.6%; viability at 64 ug/ml [8]: 92.2%
12 | COc1cccc(/C=C(/C(C)=O)C(N)=O)c1OC |  |  |  | 1.3 | Soluble | 
13 | COc1cc(/C=C(/C(C)=O)C(N)=O)cc(OC)c1OC |  |  |  | 1.41 | Soluble | 
14 | CC(=O)/C(=C/c1ccccc1Cl)C(N)=O | 58.8 | 98.1 | 66.8 | 1.38 | Soluble | 
15 | CC(=O)/C(=C/c1ccccc1)C(N)=O |  |  |  | 1.6 | Soluble | 
16 | CCc1ccc(/C=C(/C(C)=O)C(N)=O)cc1 |  |  |  | 1.99 | Soluble | 
17 | CC(=O)/C(=C/c1cccc(F)c1)C(N)=O |  |  |  | 1.49 | Soluble | 
18 | CC(=O)/C(=C/c1ccc(O)cc1)C(N)=O |  |  |  | 0.94 | Soluble | 
19 | CC(=O)/C(=C/c1ccc(OCc2ccccc2)cc1)C(N)=O |  |  |  | 2.72 | Soluble | 
20 | CCc1ccc(/C=C(/C(C)=O)C(N)=O)cc1[N+](=O)[O-] | 27.7 | 82.7 | 25.5 | 1.31 | Soluble | viability at 64 ug/ml [7]: 88.9%; inhibition of growth at 16 µg/mL (Staphylococcus aureus [13]): 99.2%; viability at 64 ug/ml [8]: 94.5%
21 | CC(=O)/C(=C/c1ccccc1F)C(N)=O | 58.2 | 43.8 | 59.7 | 1.66 | Soluble | 
22 | COc1cc(/C=C/C(=O)CC(=O)/C=C/c2ccc(O)c(OC)c2)ccc1O [CURCUMIN] |  |  |  | 3.03 | Soluble | 
23 | CC(=O)/C(=C/c1cccc([N+](=O)[O-])c1)C(N)=O | 98 | 83.7 | 51.1 | 1.15 | Soluble | inhibition of growth at 16 µg/mL (Acinetobacter baumannii [14]): 98.2%; Activity (Acinetobacter baumannii [15]): >3 log10CFU; Activity (Staphylococcus aureus [5]): 2 log10CFU/ml; inhibition of growth at 2 µg/mL (Staphylococcus aureus [16]): 99.4%; Activity (Staphylococcus aureus [17]): >3 log10CFU; viability at 64 ug/ml [7]: 93.8%; viability at 64 ug/ml [8]: 96.4%
24 | CC(=O)/C(=C/c1ccc(C(F)(F)F)cc1)C(N)=O |  |  |  | 2.43 | Soluble | 
25 | CC(=O)/C(=C/c1cccc(Br)c1)C(N)=O |  |  |  | 1.73 | Soluble | 
26 | CC(=O)/C(=C/c1ccc([N+](=O)[O-])cc1)C(N)=O | 30.5 | 98.2 | 68.1 | 1.13 | Soluble | Activity (Staphylococcus aureus [5]): 2 log10CFU/ml; inhibition of growth at 2 µg/mL (Staphylococcus aureus [16]): 98.7%; viability at 64 ug/ml [7]: 90.6%; viability at 64 ug/ml [8]: 95.1%
